Experiments:
Histamine H3 receptor [1] = target: T1, Histamine H3 receptor (Cavia porcellus, UniProt Q9JI35); experiment: In vitro binding affinity for histamine H3 receptor was determined in guinea-pig cerebral cortex using [3H](R)-alpha-methylhistamine; type: tissue-based
[2] = target: Histamine H3 receptor (Cavia porcellus) (UniProt Q9JI35); experiment: Tested in vitro against histamine H3 receptor mediated inhibition of cholinergic neurogenic contractions in isolated guinea pig ileum; type: functional, tissue-based
Sequence of Histamine H3 receptor (Cavia porcellus) (Q9JI35 whole entry): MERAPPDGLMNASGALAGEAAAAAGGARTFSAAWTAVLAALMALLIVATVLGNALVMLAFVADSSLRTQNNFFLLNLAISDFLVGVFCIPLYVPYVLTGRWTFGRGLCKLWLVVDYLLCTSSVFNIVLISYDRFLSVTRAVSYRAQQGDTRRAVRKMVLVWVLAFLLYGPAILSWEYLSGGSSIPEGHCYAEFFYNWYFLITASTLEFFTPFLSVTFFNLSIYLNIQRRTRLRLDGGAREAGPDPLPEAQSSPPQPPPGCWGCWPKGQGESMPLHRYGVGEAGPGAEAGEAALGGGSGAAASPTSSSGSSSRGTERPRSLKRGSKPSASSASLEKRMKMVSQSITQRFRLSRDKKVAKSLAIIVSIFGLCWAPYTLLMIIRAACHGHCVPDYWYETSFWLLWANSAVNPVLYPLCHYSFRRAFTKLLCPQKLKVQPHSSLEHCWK
Method in brief: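 Electrically stimulated guinea-pig ileum, where H3 receptors mediate inhibition of cholinergic neurogenic contractions. Agonist was (R)-α-methylhistamine. pKB ± SEM was estimated from single shifts of the agonist concentration-effect curve in at least four separate tissues, for compounds acting as surmountable antagonists. Compounds were given as dihydrochloride salts.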

Histamine H3 receptor [3] = target: T1, Histamine H3 receptor; experiment: In vitro binding affinity towards histamine H3 receptor was determined in guinea-pig cerebral cortex using [3H](R)-alpha-methylhistamine

T1 sequence (Q9JI35 whole entry): as above

SMILES	Ki (Histamine H3 receptor [1]) [µM]	pKB [2]	Ki (Histamine H3 receptor [3]) [µM]
N=C(NCCCCCN1CCCC1)NCc1ccc(Cl)cc1	0.00537	7.3	–
N=C(NCCCN1CCCC1)NCc1ccc(Cl)cc1	0.0562	6.42	–
N=C(NCCCCN1CCCC1)NCc1ccc(Cl)cc1	0.00513	7.32	–
O=S(=O)(NCCCN1CCCC1)c1ccc2ccccc2c1	0.324	5.96	–
N=C(NCCCCCN1CCCCCCC1)NCC12CC3CC(CC(C3)C1)C2	0.0302	7.37	–
N=C(NCCCN1CCCC1)Nc1ccc(Cl)cc1	0.0537	6.03	–
N=C(N)N(CCCCCN1CCCC1)Cc1ccc(Cl)cc1	0.00107	7.91	–
CN(C)CCCSC(=N)N	0.0479	5.93	–
N=C(NCCCCN1CCCC1)NCCc1ccc(Cl)cc1	0.00676	6.24	–
COc1ccc(C/N=C(\N)NCCCN2CCCC2)cc1	0.0832	6.08	–
N=C(NCCCN1CCCC1)NCc1ccccc1Br	0.0427	6.27	–
N=C(NCCCCCN1CCCC1)NCC12CC3CC(CC(C3)C1)C2	0.00355	7.9	–
N=C(NCCCN1CCCC1)NCc1ccc(Br)cc1	0.00468	6.45	–
N=C(NCCCCCN1CCCC1)NCC1CCCCCC1	0.00355	7.67	–
N=C(NCCCCCN1CCCC1)NCC1CCCCC1	0.00141	7.52	–
O=S(=O)(Cc1ccc(Cl)cc1)NCCCN1CCCC1	0.537	6.24	–
O=[N+]([O-])c1ccc(OCCCCCN2CCCC2)cc1	–	–	0.039

SMILES	Ki (Histamine H3 receptor [1]) [µM]	pKB [2]	Ki (Histamine H3 receptor [3]) [µM]
N=C(NCCCN1CCCC1)NCCc1ccc(Cl)cc1	0.000933	6.68	–
S=C(NCCCN1CCCC1)NCc1ccc(Cl)cc1	0.407	5.66	–
O=S(=O)(NCCCN1CCCC1)NCc1ccc(Cl)cc1	0.229	6.21	–
N=C(NCCCN1CCCC1)NCc1ccc(I)cc1	0.0537	6.43	–
N=C(N)N(CCCCCCCCN1CCCC1)Cc1ccc(Cl)cc1	0.00468	8.09	–
N=C(N)N(CCCCN1CCCC1)Cc1ccc(Cl)cc1	0.00794	7.34	–
N=C(NCCCN1CCCC1)NCc1cccc(Br)c1	0.0257	6.46	–
N=C(NCCCN1CCCC1)NCc1ccccc1	0.02	6.2	–
N=C(NCCCCCN1CCCCC1)NCC12CC3CC(CC(C3)C1)C2	0.0107	8.14	–
N=C(N)N(CCCCCCN1CCCC1)Cc1ccc(Cl)cc1	0.00417	8.39	–
CN(C)CCCNS(=O)(=O)c1ccc2ccccc2c1	1	5.52	–
N=C(NCCCN1CCCC1)NCc1ccc(C(F)(F)F)cc1	0.1	6.1	–
O=[N+]([O-])c1ccc(OCCCN2CCC(Nc3nc4ccccc4s3)CC2)cc1	0.00631	–	–
N=C(N)N(CCCCCCCN1CCCC1)Cc1ccc(Cl)cc1	0.002	8.38	–
N=C(NCCCCCN1CCCC1)NCCc1ccc(Cl)cc1	0.00759	7.06	–
N=C(NCCCCCN1CCCCCC1)NCC12CC3CC(CC(C3)C1)C2	0.00794	7.84	–

Source: ChEMBL document CHEMBL1133103, “Design, synthesis, and structure-activity relationships of novel non-imidazole histamine H(3) receptor antagonists” (J Med Chem, 2000)
